Calls of active or inactive are those of the source. The rule behind the calls is not given here.
Assays:
[1] = Inhibition of bovine tubulin polymerisation after 20 mins by turbidimetric analysis; parameters: species or system Bos taurus
Summary of the method: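 Bovine brain tubulin at 10 μM was preincubated with varying compound concentrations in glutamate buffer at 30 °C, cooled to 0 °C, and 0.4 mM GTP added. Samples were warmed to 30 °C and assembly followed by turbidity at 350 nm.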

[2] = species: Bos taurus; experiment: Displacement of [3H]colchicine from bovine tubulin at 5 uM by DEAE-cellulose filter method
Summary of the method: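 Inhibition of [3H]colchicine binding was measured in mixtures of 1 μM tubulin, 5 μM [3H]colchicine and 5 μM test compound. Results are percent inhibition of binding.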

[3] = Inhibition of tubulin polymerization
Summary of the method: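 Bovine brain tubulin at 10 μM in glutamate buffer was preincubated with compound at varying concentrations at 30 °C, then cooled to 0 °C. GTP was added to 0.4 mM and the mixture rewarmed to 30 °C. Assembly was followed by turbidity at 350 nm.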

[4] = tested on: HeLa; experiment: Cytotoxicity against human HeLa cells after 72 hrs by MTT assay; type: functional, cell-based
[5] = tested on: A549; experiment: Cytotoxicity against human A549 cells after 72 hrs by MTT assay; type: functional, cell-based; conditions: A549, 72 h
[6] = tested on: HL-60; experiment: Cytotoxicity against human HL60 cells after 72 hrs by MTT assay; type: functional, cell-based; conditions: HL-60, 72 h
[7] = tested on: Jurkat; experiment: Cytotoxicity against human Jurkat cells after 72 hrs by MTT assay; type: functional, cell-based
Summary of the method: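 8 × 10^3 cells/well were preincubated 18 h at 37 °C, 5% CO2, then given graded concentrations for 72 h, with final DMSO not above 0.25%. Viability was read by MTT. […] Mean ± SE from at least three experiments.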

[8] = tested on: MCF7; experiment: Cytotoxicity against human MCF7 cells after 72 hrs by MTT assay; type: functional, cell-based; conditions: MCF7, 72 h
[9] = tested on: HT-29; experiment: Cytotoxicity against human HT-29 cells after 72 hrs by MTT assay; type: functional, cell-based; conditions: HT-29, 72 h
[10] = tested on: LoVo; experiment: Cytotoxicity against human LoVo cells after 72 hrs by MTT assay; type: functional, cell-based
Summary of the method: (§1)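 Cells seeded at 8 × 10^3 per well and left 18 h at 37 °C, 5% CO2, then given fresh medium with compound at a range of concentrations for 72 h; DMSO at most 0.25% final. Viability read by MTT relative to 0.25% DMSO-treated cells. […] LoVoDoxo kept in Ham's F12 with 0.1 μg/mL doxorubicin; A549-T12 kept in DMEM with 12 nM paclitaxel.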

[11] = tested on: LoVo; experiment: Cytotoxicity against human doxorubicin-resistant LoVo cells after 72 hrs by MTT assay; type: functional, cell-based; summary of the method: as §1
[12] = tested on: LoVo; experiment: Resistance ratio of IC50 for human doxorubicin-resistant LoVo cells to human LoVo cells; type: functional
[13] = tested on: CCRF-CEM; experiment: Cytotoxicity against human CEM cells after 72 hrs by MTT assay; type: functional, cell-based; summary of the method: as §1
[14] = Cytotoxicity against human CEM/VBL100 cells after 72 hrs by MTT assay; type: functional, cell-based; conditions: CEM/VBL100, 72 h; summary of the method: as §1
[15] = tested on: CCRF-CEM; experiment: Resistance ratio of IC50 for human CEM/VBL100 cells to IC50 for human CEM cells; type: functional
[16] = Cytotoxicity against human A549-T12 cells after 72 hrs by MTT assay; type: functional, cell-based; conditions: A549, 72 h; summary of the method: as §1
[17] = tested on: A549; experiment: Resistance ratio of IC50 for human A549-T12 cells to IC50 for human A549 cells; type: functional
[18] = tested on: HeLa; experiment: Induction of cell cycle arrest in human HeLa cells assessed as increase in G2/M phase cells at 15 to 250 nM after 24 hrs by flow cytometry; type: functional, cell-based
Summary of the method: (§2)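 Exponentially growing HeLa cells (5 × 10^5) were treated 24 h at 15–250 nM. Cells were fixed in ice-cold 70% ethanol, lysed with RNase A/0.1% Triton X-100 buffer and stained with propidium iodide. DNA content was measured by flow cytometry to score G2/M fraction. Mean ± SEM of three independent experiments.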

[19] = tested on: HeLa; experiment: Induction of cell cycle arrest in human HeLa cells assessed as increase in G2/M phase cells after 24 hrs by flow cytometry; type: functional, cell-based
Summary of the method: (§3)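 5 × 10^5 exponentially growing HeLa cells were treated with 15–250 nM for 24 h, fixed in ice-cold 70% ethanol, then treated with lysis buffer containing RNase A and 0.1% Triton X-100. PI staining of DNA content, read by flow cytometry. Mean ± SEM of three independent experiments.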

[20] = tested on: HeLa; experiment: Induction of cell cycle arrest in human HeLa cells assessed as increase in G2/M phase cells at 30 nM after 24 hrs by flow cytometry; type: functional, cell-based; summary of the method: as §3
[21] = tested on: HeLa; experiment: Induction of cell cycle arrest in human HeLa cells assessed as G2/M phase cells at 60 nM after 24 hrs by flow cytometry; type: functional; summary of the method: as §2
[22] = tested on: HeLa; experiment: Induction of cell cycle arrest in human HeLa cells assessed as decrease in G1 phase cells at 15 to 250 nM after 24 hrs by flow cytometry; type: functional, cell-based; summary of the method: as §3
[23] = tested on: HeLa; experiment: Induction of cell cycle arrest in human HeLa cells assessed as decrease in S phase cells at 15 to 250 nM after 24 hrs by flow cytometry; type: functional, cell-based; summary of the method: as §3
[24] = tested on: HeLa; experiment: Induction of apoptosis in human HeLa cells assessed as increase in annexin-V positive apoptotic cells after 24 to 48 hrs by FITC conjugated annexin-V/PI staining-based flow cytometry; type: functional, cell-based
Summary of the method: (§4)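 Flow cytometry of HeLa cells after 24 or 48 h exposure, double-stained with annexin-V-FITC and propidium iodide. Excitation at 488 nm, emission at 525 nm (FITC) and 585 nm (PI). Quadrants scored as live, early apoptotic, late apoptotic or necrotic cells.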

[25] = tested on: HeLa; experiment: Induction of apoptosis in human HeLa cells assessed as increase in annexin-V positive apoptotic cells at 50 to 100 nM by FITC conjugated annexin-V/PI staining-based flow cytometry; type: functional, cell-based; conditions: TDE = time-dependent effect; summary of the method: as §4
[26] = tested on: HeLa; experiment: Induction of mitochondrial depolarization in human HeLa cells after 24 to 48 hrs by JC1-based fluorescent staining; type: functional, cell-based
Summary of the method: (§5)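 Mitochondrial membrane potential in HeLa cells after 24 or 48 h incubation, measured with the JC-1 dye by flow cytometry. Aggregates read as red (590 nm) and monomers as 530 nm; output is the percentage of depolarized cells. Mean ± SEM of three independent experiments.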

[27] = tested on: HeLa; experiment: Induction of mitochondrial depolarization in human HeLa cells at 50 to 100 nM by JC1-based fluorescent staining; type: functional, cell-based; conditions: TDE = time-dependent effect; summary of the method: as §5
[28] = tested on: HeLa; experiment: Induction of ROS production in human HeLa cells at 50 to 100 nM after 24 to 48 hrs by HE staining-based flow cytometry; type: functional, cell-based
Summary of the method: (§6)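 HeLa cells were exposed for 24 or 48 h, then stained with hydroethidine or H2-DCFDA for ROS and read by flow cytometry. DMSO ≤0.25%. Mean ± SEM of three independent experiments.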

[29] = tested on: HeLa; experiment: Induction of ROS production in human HeLa cells at 50 to 100 nM after 24 to 48 hrs by H2-DCFDA staining-based flow cytometry; type: functional, cell-based; summary of the method: as §6

Compound | IC50 [1] [nM] | inhibition [2] [%] | IC50 [4] [nM] | IC50 [5] [nM] | IC50 [6] [nM] | IC50 [7] [nM] | IC50 [8] [nM] | IC50 [9] [nM] | also measured
CCOc1ccc(-c2ncnn2-c2cc(OC)c(OC)c(OC)c2)cc1 | 760 | 86 |  |  |  |  |  |  | 
COc1ccc(-c2nnnn2-c2cc(OC)c(OC)c(OC)c2)cc1N |  |  |  |  |  |  |  |  | IC50 [3]: 2000 nM
CCCCOc1ccc(-c2nnnn2-c2cc(OC)c(OC)c(OC)c2)cc1 |  |  | > 10000 | > 10000 | > 10000 | > 10000 | > 10000 | > 10000 | 
COc1ccc(-c2nnnn2-c2cc(OC)c(OC)c(OC)c2)cc1Cl | 3500 | 50 | 2.3 | 402 | 3.6 | 10 | 25.2 | 35.9 | 
COc1ccc(-n2nnnc2-c2cc(OC)c(OC)c(OC)c2)cc1 | 2100 | 70 | 952 | > 10000 | 40.3 | 209 | 27.1 | 265 | 
COc1ccc(-c2nnnn2-c2cc(OC)c(OC)c(OC)c2)cc1 | 2500 | 54 | 2.6 | 222 | 2.9 | 2.6 | 38.5 | 4.6 | 
CCOc1ccc(-c2nnnn2-c2cc(OC)c(OC)c(OC)c2)cc1Cl | 2000 | 58 | 2.6 | 28.8 | 0.8 | 0.23 | 1.8 | 1.6 | IC50 [10]: 12.5 nM; IC50 [11]: 15.7 nM; Ratio IC50 [12]: 1.3; IC50 [13]: 0.7 nM; IC50 [14]: 0.7 nM; Ratio IC50 [15]: 1; IC50 [16]: 31.5 nM; Ratio IC50 [17]: 1.1; Activity [18]: Active
COc1cc(-c2nnnn2-c2cc(OC)c(OC)c(OC)c2)cc(OC)c1OC |  |  | > 10000 | > 10000 | > 10000 | > 10000 | > 10000 | > 10000 | 
COc1cc(-n2nnnc2-c2cccs2)cc(OC)c1OC |  |  | > 10000 | > 10000 | > 10000 | > 10000 | > 10000 | > 10000 | 
CCc1ccc(-c2nnnn2-c2cc(OC)c(OC)c(OC)c2)cc1 | 3700 | 47 | 29 | 3380 | 53.1 | 55.1 | 12.6 | 182 | 
CCOc1ccc(-n2nnnc2-c2cc(OC)c(OC)c(OC)c2)cc1 | 2000 | 71 | 0.3 | 7.4 | 0.7 | 0.26 | 2.8 | 3.1 | IC50 [10]: 118 nM; IC50 [11]: 96.9 nM; Ratio IC50 [12]: 0.8; IC50 [13]: 3.8 nM; IC50 [14]: 0.5 nM; Ratio IC50 [15]: 0.1; IC50 [16]: 4.2 nM; Ratio IC50 [17]: 0.6; Activity [19]: Dose-dependent effect; Activity [20]: Active; Activity [21]: >80%; Activity [22]: Active; Activity [23]: Active; Activity [24]: Dose-dependent effect; Activity [25]: tde; Activity [26]: Dose-dependent effect; Activity [27]: tde; Activity [28]: Active; Activity [29]: Active
COc1cc(-n2nnnc2-c2ccc(C(C)=O)cc2)cc(OC)c1OC |  |  | 648 | > 10000 | 596 | 325 | > 10000 | 6030 | 
COc1ccc(-c2nnnn2-c2cc(OC)c(OC)c(OC)c2)cc1OC |  |  | 259 | 3570 | 488 | 345 | 2720 | 355 | 
COc1cc(-n2nnnc2-c2ccc(C)cc2)cc(OC)c1OC |  |  | 255 | 3420 | 329 | 222 | 1780 | 673 | 
CCCCCOc1ccc(-c2nnnn2-c2cc(OC)c(OC)c(OC)c2)cc1 |  |  | 6400 | > 10000 | > 10000 | > 10000 | > 10000 | > 10000 | 
COc1ccc(-c2nnnn2-c2cc(OC)c(OC)c(OC)c2)cc1F | 2100 | 60 | 2.8 | 332 | 7.3 | 1.3 | 29.7 | 2.7 | 
COc1cc(-n2nnnc2-c2ccccc2)cc(OC)c1OC |  |  | 4100 | > 10000 | 903 | 3.8 | > 10000 | > 10000 | 
CCCOc1ccc(-c2nnnn2-c2cc(OC)c(OC)c(OC)c2)cc1 | 3100 | 46 | 11.1 | 495 | 43.3 | 47 | 66.2 | 105 | 
COc1ccc(-c2nnnn2-c2cc(OC)c(OC)c(OC)c2)cc1C | 2500 | 59 | 2.1 | 37.7 | 2 | 4.1 | 15.4 | 5.6 | 

Reference: ChEMBL document CHEMBL1944515 (J Med Chem, 2012)
